Legend:
Assay type in all cases: functional, cell-based
[1] = system: 786-0; test: Antitumor activity against human 786-0 cells by SRB colorimetric assay
In short: (§1)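 NCI sulforhodamine B colorimetric growth assay in 96-well plates. Each compound tested at four concentrations in 10-fold dilutions. Doxorubicin as positive control. IC50 taken from concentration–response curves as the concentration giving 50% reduction in cell growth versus untreated control cells.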

[2] = system: MCF7; test: Antitumor activity against human MCF7 cells by SRB colorimetric assay; in short: as §1
[3] = system: K562; test: Antitumor activity against human K562 cells by SRB colorimetric assay; in short: as §1
[4] = Antitumor activity against human PCO3 cells by SRB colorimetric assay; in short: as §1
[5] = system: UACC-62; test: Antitumor activity against human UACC62 cells by SRB colorimetric assay; in short: as §1
[6] = system: OVCAR; test: Antitumor activity against human OVCAR cells by SRB colorimetric assay; in short: as §1
[7] = system: NCI-H460; test: Antitumor activity against human NCI-H460 cells by SRB colorimetric assay; in short: as §1
[8] = system: HT-29; test: Antitumor activity against human HT-29 cells by SRB colorimetric assay; in short: as §1

Compound	IC50 [1] [µM]	IC50 [2] [µM]	IC50 [3] [µM]	IC50 [6] [µM]	IC50 [7] [µM]	IC50 [8] [µM]	IC50 [4] [µM]	IC50 [5] [µM]
O=C(NN=C1CCCC1)c1cc2c([nH]c3ccccc32)c(-c2cccc([N+](=O)[O-])c2)n1	> 100	> 100	> 100	> 100	> 100	> 100	> 100	> 100
O=C(NN=C1CCCC1)c1cc2c([nH]c3ccccc32)c(-c2ccc(O)cc2)n1	> 100	78.1	> 100	> 100	> 100	> 100	> 100	> 100
CN(C)c1ccc(/C=N/NC(=O)c2cc3c4ccccc4n(C)c3c(-c3cccc([N+](=O)[O-])c3)n2)cc1	1.24	> 100	> 100	> 100	> 100	> 100	> 100	> 100
O=C(NN=C1CCCC1)c1cc2c([nH]c3ccccc32)c(-c2ccc([N+](=O)[O-])cc2)n1	> 100	> 100	> 100	> 100	> 100	> 100	> 100	> 100
O=C(NN=C1CCCCC1)c1cc2c([nH]c3ccccc32)c(-c2ccc(O)cc2)n1	15	8.33	10.3	13.2	13.2	10.3	7.68	7.86
CN(C)c1ccc(-c2nc(C(=O)NN=C3CCCC3)cc3c2[nH]c2ccccc23)cc1	> 100	22.6	13.4	> 100	80.9	55.6	20.4	18.8
O=C(NN=C1CCCCC1)c1cc2c([nH]c3ccccc32)c(-c2cccc([N+](=O)[O-])c2)n1	> 100	> 100	87.1	> 100	> 100	> 100	> 100	> 100
O=C(NN=C1CCCCC1)c1cc2c([nH]c3ccccc32)c(-c2ccccc2Cl)n1	24.5	6.19	> 100	20.8	54.1	40.4	18.3	21.6
O=C(N/N=C/c1ccccc1)c1cc2c([nH]c3ccccc32)c(-c2cccc([N+](=O)[O-])c2)n1	3.76	2.61	1.24	6.14	1.93	1.93	> 100	1.19
COc1ccc(-c2nc(C(=O)NN=C(C)C)cc3c2[nH]c2ccccc23)cc1O	70	> 100	> 100	> 100	> 100	> 100	> 100	> 100
O=C(N/N=C/c1ccccc1Cl)c1cc2c([nH]c3ccccc32)c(-c2ccccc2)n1	2.16	6.13	1.45	2.84	4.57	1.25	2.52	2.16
CC(C)=NNC(=O)c1cc2c([nH]c3ccccc32)c(-c2cccc([N+](=O)[O-])c2)n1	> 100	> 100	> 100	> 100	> 100	> 100	> 100	> 100
O=C(N/N=C/c1ccccc1Cl)c1cc2c([nH]c3ccccc32)c(-c2ccc([N+](=O)[O-])cc2)n1	2.75	18	6.35	4.55	38.1	3.85	18	2.53
O=C(NN=C1CCCCC1)c1cc2c([nH]c3ccccc32)c(-c2ccccc2)n1	> 100	32.5	55.9	78	68.9	47.3	27.5	31.2
CC(C)=NNC(=O)c1cc2c([nH]c3ccccc32)c(-c2ccc(N(C)C)cc2)n1	26.5	16.8	23.4	40.5	25.4	35.6	19	10.1
COc1ccc(-c2nc(C(=O)NN=C3CCCC3)cc3c2[nH]c2ccccc23)cc1O	97	> 100	> 100	> 100	> 100	–	> 100	> 100
CN(C)c1ccc(-c2nc(C(=O)NN=C3CCCCC3)cc3c2[nH]c2ccccc23)cc1	> 100	> 100	> 100	> 100	> 100	–	> 100	> 100

Now from value to compound, other results behind:

IC50 [1] [µM]	IC50 [2] [µM]	IC50 [3] [µM]	IC50 [6] [µM]	IC50 [7] [µM]	IC50 [8] [µM]	Compound	IC50 [4] [µM]	IC50 [5] [µM]
> 100	> 100	> 100	> 100	> 100	> 100	COc1ccc(-c2nc(C(=O)NN=C3CCCC3)cc3c2[nH]c2ccccc23)cc1	> 100	76.4
> 100	71.4	> 100	> 100	35.1	> 100	COc1ccc(/C=N/NC(=O)c2cc3c([nH]c4ccccc43)c(-c3ccc(OC)cc3)n2)cc1	> 100	91.4
93.4	36	3.22	32.3	3.45	36	COc1ccc(-c2nc(C(=O)N/N=C/c3ccccc3)cc3c2[nH]c2ccccc23)cc1	26.5	3.45
> 100	12.8	4.26	46.7	6.76	7.34	O=C(N/N=C/c1ccc([N+](=O)[O-])cc1)c1cc2c([nH]c3ccccc32)c(-c2cccc([N+](=O)[O-])c2)n1	24.8	3.27
9.58	12.3	3.73	51	> 100	3.87	O=C(N/N=C/c1ccc([N+](=O)[O-])cc1)c1cc2c([nH]c3ccccc32)c(-c2ccc(O)cc2)n1	12.8	4.46
24.3	24.3	18.1	> 100	38.1	> 100	CC(C)=NNC(=O)c1cc2c([nH]c3ccccc32)c(-c2ccc(O)cc2)n1	19.7	35.4
4.32	8.94	4.31	1.26	19.8	4.32	O=C(N/N=C/c1ccccc1)c1cc2c([nH]c3ccccc32)c(-c2ccc(O)cc2)n1	2.25	3.18
> 100	> 100	> 100	> 100	> 100	> 100	COc1ccc(-c2nc(C(=O)N/N=C/c3ccc(N(C)C)cc3)cc3c2[nH]c2ccccc23)cc1	> 100	> 100
29.9	25	14.4	2.05	13.8	18.8	O=C(N/N=C/c1ccccc1)c1cc2c([nH]c3ccccc32)c(-c2ccc([N+](=O)[O-])cc2)n1	15.9	11.8
> 100	> 100	> 100	> 100	> 100	> 100	O=C(N/N=C/c1ccc([N+](=O)[O-])cc1)c1cc2c([nH]c3ccccc32)c(-c2ccc([N+](=O)[O-])cc2)n1	> 100	> 100
> 100	> 100	> 100	1.26	69.5	> 100	CN(C)c1ccc(/C=N/NC(=O)c2cc3c([nH]c4ccccc43)c(-c3ccc(O)cc3)n2)cc1	–	88.2
> 100	> 100	> 100	> 100	> 100	> 100	CN(C)c1ccc(/C=N/NC(=O)c2cc3c([nH]c4ccccc43)c(-c3ccc([N+](=O)[O-])cc3)n2)cc1	> 100	> 100
14.1	8.19	7.54	21.4	4.58	8.92	COc1ccc(/C=N/NC(=O)c2cc3c([nH]c4ccccc43)c(-c3ccc([N+](=O)[O-])cc3)n2)cc1	7.54	9.69
1.39	> 100	> 100	> 100	> 100	> 100	COc1ccc(-c2nc(C(=O)N/N=C/c3ccccc3)cc3c4ccccc4n(C)c23)cc1	> 100	> 100
2.52	10.4	2.52	7.43	1.43	1.26	COc1ccc(-c2nc(C(=O)N/N=C/c3ccccc3Cl)cc3c2[nH]c2ccccc23)cc1	4.52	5.57
29.7	21.3	4.29	14.4	5.16	15.1	O=C(N/N=C/c1ccc([N+](=O)[O-])cc1)c1cc2c([nH]c3ccccc32)c(-c2ccccc2)n1	8.6	4.78
62	> 100	87.4	0.37	9.82	95.6	COc1ccc(/C=N/NC(=O)c2cc3c([nH]c4ccccc43)c(-c3ccc(O)cc3)n2)cc1	–	3.85

Reference: ChEMBL document CHEMBL1914299, “Synthesis and antitumor activity of β-carboline 3-(substituted-carbohydrazide) derivatives” (Bioorg Med Chem, 2011)
